ChEMBL document CHEMBL1121565, “Antiarrhythmic activity of amitriptyline analogues in conscious dogs after myocardial infarction: cyproheptadinium methiodide” (1980)

How the values were obtained:
[1] = test system: Canis familiaris; experiment: Evaluated for the antiarrhythmic activity in conscious dogs after myocardial infarction by observing 50% reduction in ectopic rate..; format: functional, Canis lupus familiaris, Heart
Method in brief: (§1)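 After 30-45 min of adjustment with lead II ECG recording (about 80-85% ectopic complexes), drug was given iv through a foreleg vein in 0.5 mL increments at 2-min intervals. Dosing stopped at sinus rhythm or 3.0 mg/kg total.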

[2] = test system: Canis familiaris; experiment: Evaluated for the antiarrhythmic activity in conscious dogs after myocardial infarction by observing for conversion to sinus rhythm.; format: functional, Canis lupus familiaris, Heart; method in brief: as §1
[3] = test system: Canis familiaris; experiment: Compound was tested for its activity against altering of mean arterial blood pressure when administered with a dose of 25 ug/Kg; Could not significantly alter; format: functional, organism-based; settings: Canis lupus familiaris; Artery
Method in brief: (§2)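 Anesthetized dogs with no cardiac insult were allowed about 30 min to stabilize after surgery, then given 25 µg/kg iv, followed by 50 µg/kg 30 min later. Arterial pressure, lead II ECG from limb needle electrodes, ECG-derived heart rate and left ventricular dp/dt at 50 mmHg developed pressure were recorded at 100 mm/s. Values before and 5 min after dosing were compared by Student's t test, p < 0.05.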

[4] = test system: Canis familiaris; experiment: Heart beat rate was measured in dogs after 5 min of administration of 25 ug/Kg dose of the compound; format: functional, Canis lupus familiaris; method in brief: as §2
[5] = test system: Canis familiaris; experiment: Heart beat rate was measured in dogs after subsequent administration of 50 micorg/Kg 30 min after administration of 25 ug/Kg dose of the compound; format: functional, Canis lupus familiaris; method in brief: as §2
[6] = species on record: Canis familiaris; experiment: Heart beat rate was measured in dogs prior to the treatment with compound; format: functional, Canis lupus familiaris; method in brief: as §2
[7] = test system: Canis familiaris; experiment: Myocardial contractility was measured in dogs after 5 min of administration of 25 ug/Kg dose of the compound; format: functional, Canis lupus familiaris, Myocardium; method in brief: as §2
[8] = species on record: Canis familiaris; experiment: Myocardial contractility was measured in dogs prior to the treatment with compound; format: functional, Canis lupus familiaris, Myocardium; method in brief: as §2

| SMILES | Dose [1] [µM/kg] | Dose [2] [µM/kg] | Activity [3] | Heart beat [4] [beats min-1] | Heart beat [5] [beats min-1] | Heart beat [6] [beats min-1] | Activity [7] [mmHg s-1] | Activity [8] [mmHg s-1] |
| --- | --- | --- | --- | --- | --- | --- | --- | --- |
| CN(C)CCC=C1c2ccccc2CCc2ccccc21 [AMITRIPTYLINE] | 3.97 | 4.69 | – | – | – | – | – | – |
| CN(C)CCC=C1c2ccccc2C=Cc2ccccc21 [CYCLOBENZAPRINE] | 3.99 | 6.17 | – | – | – | – | – | – |
| C[N+]1(C)CCC(=C2c3ccccc3C=Cc3ccccc32)CC1.[I-] | 0.03 | 0.042 | Could not significantly alter | 174 | 196 | 148 | 3250 | 2333 |
| CN1CCC(=C2c3ccccc3C=Cc3ccccc32)CC1 [CYPROHEPTADINE] | 0.69 | 1.04 | – | – | – | – | – | – |
| CCN(CC)CC(=O)Nc1c(C)cccc1C.Cl | 5.54 | 9.97 | – | – | – | – | – | – |
